Most compounds without a hit are left out; they make up all but 3% or so of the library.
DDE Tn7 FP inh: DD(E)-Tn7 binding inhibition, primary FP screen; P02675; FP displacement of FITC-Tn7 peptide from fibrin DD(E); 0% = median of compound wells per plate; inhibition, % at 8.3 µM; 370,000 tested, 0.13% active;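 active = inhibition above the mean of compounds falling within the control limits plus 3 SD of them, cut at about 14% in these data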;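 also: 0% = plate median of compound wells and 100% = 10 µM Aha-Tn7 peptide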
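Assay system: Human fibrin DD(E) protein | Medium: Tris buffer with calcium and detergent, pH 7.8 | Reagent: 0.1 µM fluorescent Tn7 | Compound dosing: Single point at 8.3 µM | Times: 10 min preincubation, 3 h with tracer, room temperature | Detection: Fluorescence polarization of the labelled Tn7 tracer | Controls: Aha-Tn7 high control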
DDE Tn6 FP inh: inhibitors of Tn6 peptide binding to human fibrin DD(E) | P02675 | Fibrin DD(E) TRITC-Tn6 fluorescence polarization displacement | inhibition, % at 8.3 µM | 370,000 tested, 0.21% active | AID 720509;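 active = inhibition above a per-campaign cutoff: mean of compounds within control limits plus 3 SD, cut at about 15% in these data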;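 also: 0% = median of all compound wells on the plate and 100% = blocking peptide control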
PLC-beta3 inh: blocks human PLC-beta3 enzyme activity | Q01970 | 370,000 tested, 0.18% active | inhibition, % at 12.2 µM | Purified PLC-beta3, fluorogenic substrate, fluorescence; in the data active = inhibition above about 11%;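 also: 0% = median of compound wells on plate and 100% = full blocker control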
PLCg1 inh: inhibitors of human phospholipase C gamma1; purified PLC-gamma1, fluorogenic substrate, fluorescence; 370,000 tested, 0.84% active; AID 720700; inhibition, % at 12.2 µM; in the data active = inhibition above about 9.5%
proKLK7 act: activates the human kallikrein-7 zymogen. purified proKLK7, EDANS-DABCYL substrate fluorescence; 100% is mature enzyme control, 0% vehicle. activation, % at 7 µM. 370,000 tested, 0.9% active. AID 652039;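 active = activation above the mean of all tested compounds plus 3 SD, computed per campaign excluding outliers beyond control limits, cut at about 13% in these data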
NRP1-CendR mod: NRP-1/CendR interaction modulation. O14786. 360,000 tested, 0.85% active. FAM-RPARPAR peptide binding to NRP-1, fluorescence polarization. AID 602438. inhibition, % at 25 µM;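 active = inhibition or corrected inhibition above about 18%, plus a signal ratio from 0.5 to 1.5, limit read from the data, passing the limit was not always enough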
Target sequence (O14786 whole entry, looked up): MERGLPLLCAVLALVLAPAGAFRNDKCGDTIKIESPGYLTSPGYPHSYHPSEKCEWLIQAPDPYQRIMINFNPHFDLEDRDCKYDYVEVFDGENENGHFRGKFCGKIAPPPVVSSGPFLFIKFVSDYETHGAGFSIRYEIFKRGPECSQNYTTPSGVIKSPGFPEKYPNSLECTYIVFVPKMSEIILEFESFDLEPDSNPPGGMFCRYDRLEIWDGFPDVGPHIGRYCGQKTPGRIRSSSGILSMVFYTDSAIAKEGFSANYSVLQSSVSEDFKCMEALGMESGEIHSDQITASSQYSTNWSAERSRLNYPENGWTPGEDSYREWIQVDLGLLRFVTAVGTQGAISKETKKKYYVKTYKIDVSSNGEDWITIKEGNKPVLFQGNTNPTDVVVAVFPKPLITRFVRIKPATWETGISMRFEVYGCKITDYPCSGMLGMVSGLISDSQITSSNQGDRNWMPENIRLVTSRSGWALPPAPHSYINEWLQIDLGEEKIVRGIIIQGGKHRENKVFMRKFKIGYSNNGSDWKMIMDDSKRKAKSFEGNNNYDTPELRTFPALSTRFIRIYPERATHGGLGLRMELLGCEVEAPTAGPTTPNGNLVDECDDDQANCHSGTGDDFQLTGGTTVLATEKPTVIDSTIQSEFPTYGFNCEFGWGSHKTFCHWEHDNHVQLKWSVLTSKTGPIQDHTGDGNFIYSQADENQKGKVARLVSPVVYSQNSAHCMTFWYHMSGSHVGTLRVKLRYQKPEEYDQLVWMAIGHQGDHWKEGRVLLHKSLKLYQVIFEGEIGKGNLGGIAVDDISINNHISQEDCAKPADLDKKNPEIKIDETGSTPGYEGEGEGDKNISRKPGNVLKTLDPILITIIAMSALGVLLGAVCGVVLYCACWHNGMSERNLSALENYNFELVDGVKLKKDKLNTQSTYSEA
DDE Tn7 confirm: confirmation of inhibitors of Tn7 binding to human fibrin DD(E); FP displacement of TRITC-Tn7 peptide from DD(E); 0% set at plate's compound-well median; inhibition, % at 8.3 µM; 460 tested, 5% active; shares compounds with DDE Tn7 FP inh;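 active = inhibition above the campaign cutoff, the mean of compounds within control limits plus 3 SD, cut at about 14% in these data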;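 also: 100% = median FP of high control wells holding Aha-Tn7 inhibitor peptide; displacers lower polarization since freed probe rises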
DDE Tn7 FP ctr: DD(E)-Tn7 binding inhibition, counter-screen. shares compounds with DDE Tn7 FP inh. 460 tested, 3% active. inhibition, % at 8.3 µM. fibrin DD(E), TRITC-Tn7 probe displacement, fluorescence polarization;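 active = inhibition above the cutoff, the mean of compounds lying between the control bounds plus 3 SD of those compounds, cut at about 17% in these data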;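 also: 0% = median of compound sample wells and 100% = excess unlabeled Aha-Tn7 peptide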
* hit, by the source's call; i = inactive; / = no result shown.

SMILES	DDE Tn7 FP inh	DDE Tn6 FP inh	PLC-beta3 inh	PLCg1 inh	proKLK7 act	NRP1-CendR mod	DDE Tn7 confirm	DDE Tn7 FP ctr
CCOC(=O)C1=C(C)Nc2ccccc2N/C1=N\S(=O)(=O)c1cccc(Cl)c1	15.7*	-0.1	-10.5	-0.4	-0.3	9.4	7.0	-1.1
COC(=O)[C@]12CCCCC=C1N(Cc1ccc(OC)cc1)C(=O)[C@@H]2CC(=O)NCc1ccc(C)o1	1.5	3.3	1.9	1.6	-0.7	/	/	/
O=C1CCC[C@H]2C[C@H](NCc3cccs3)CC[C@]23CCCN13	2.2	3.0	1.8	2.0	/	/	/	/
O=C(O)c1ccccc1C1=Nc2ccc(O)cc2Oc2cc(O)ccc21	35.4*	9.4	-22.0	-14.1	-0.2	133.6	4.9	-6.3
COC(=O)c1ccc(NC(=O)C2CC3CCC2C3)cc1 (configuration not stated)	-5.0	2.5	0.8	5.5	0.3	1.9	/	/
O=S(=O)(c1ccc(SCc2ccc(Br)cc2)nc1)N1CCCCC1	13.8*	3.5	-5.1	1.7	-0.1	-9.9	-5.4	-9.8
CCn1c(C)nnc1SCC(=O)Nc1nccs1	-8.1	0.7	0.9	3.3	-0.6	-2.0	/	/
C=CCC[C@@H](Cc1ccc(F)cc1)C(=O)OC[C@@H](NC(=O)[C@H](CC=C)CC(=O)N(CCO)Cc1ccccc1)c1ccccc1	3.0	1.0	2.5	1.8	0.0	4.0	/	/
O=C(OCC(=O)N1CCCc2ccccc21)c1cccc(C(F)(F)F)c1	14.7*	2.6	1.9	0.4	-0.7	-8.0	2.8	4.3
NS(=O)(=O)c1ccc(CNC(=O)Cc2ccccc2[N+](=O)[O-])cc1	15.3*	2.1	-4.9	-0.2	-0.4	10.3	0.0	2.5
O=C(N/N=C/c1sc(=O)[nH]c1-[n+]1ccc2ccccc2c1)c1ccccc1[O-]	19.5*	-5.0	-155.0	-93.5	0.6	-7.5	4.4	1.6
CCN(C(=O)C(C)N1C(=O)/C(=C/c2ccco2)SC1=S)C1CCS(=O)(=O)C1 (configuration not stated)	14.2*	9.2	-8.2	-2.0	0.9	-40.3	-0.5	-4.3
O=C(c1ccccc1)N1CCSc2sccc2C1=O	15.2*	9.5	0.8	-0.2	-0.6	-1.0	5.3	-4.8
COc1ccc(-n2c(SCC(=O)N/N=C(/C)c3cccc(O)c3)nc3ccccc3c2=O)cc1	-4.8	8.7	2.3	-2.3	0.7	/	/	/
COc1ccc(Cn2nnnc2CN(Cc2cc3cccc(C)c3[nH]c2=O)C2CCCC2)cc1	-3.6	1.4	0.7	-0.1	-0.6	-0.9	/	/
O=C1C2CCCCN2C(=O)N1CCCN1CCN(c2ccc(F)cc2)CC1 (configuration not stated)	/	/	/	/	/	2.6	/	/
COC(=O)[C@]12C[C@H](CC(=O)N3CCC(c4ccccc4)CC3)C(=O)N(Cc3ccco3)C1=C[C@H](C1CCCC1)O[C@@H]2C	1.9	-6.3	0.8	-3.8	0.3	/	/	/
COc1ccc2[nH]c(C)c(C(=O)CN3CCOCC3)c2c1	-8.8	-0.1	-2.6	-0.4	0.4	0.1	/	/
O=c1c2ccccc2[nH]c(=S)n1CC1CCCO1 (configuration not stated)	2.2	1.7	6.2	4.4	0.1	1.4	/	/
O=C1Nc2ccc(S(=O)(=O)N3CCCC3)c3cccc1c23	-6.2	-0.7	-498.8	-354.4	5.4	-0.1	/	/
CC(=O)Nc1sc(C)c(C)c1C(=O)OCC(=O)Nc1ccccc1C(F)(F)F	16.5*	4.5	0.2	-0.6	0.8	8.2	3.2	2.4
CC(C)c1nc(C#N)c(NN)o1	13.8*	-3.1	-54.2	-49.0	0.3	0.8	-6.7	-9.2
CC(C)C[C@@H]1COc2cc(Br)ccc2S(=O)(=O)N1Cc1cn(CCC2OCCO2)nn1	-7.9	5.6	0.5	0.2	0.3	/	/	/
COC(=O)C1CN(C2CCCC2)CCS(=O)(=O)N1Cc1ccccc1 (configuration not stated)	16.0*	-0.1	2.5	-0.7	-0.2	/	-2.2	-4.5
COC(=O)C1CN(Cc2cn(Cc3ccccc3)nn2)CCS(=O)(=O)N1Cc1ccc(OC)cc1 (configuration not stated)	-9.2	-0.5	-0.2	-0.3	-0.1	/	/	/
SMILES	DDE Tn7 FP inh	DDE Tn6 FP inh	PLC-beta3 inh	PLCg1 inh	proKLK7 act	NRP1-CendR mod	DDE Tn7 confirm	DDE Tn7 FP ctr
CC(C)(CNc1ccc([N+](=O)[O-])cc1C#N)N1CCOCC1	15.1*	2.2	-7.2	-0.2	0.1	2.6	5.0	1.6
CCCCN(C)C(=O)c1cc2cc3ccc(OC)cc3nc2o1	2.7	5.2	-282.6	-189.7	12.3	-4.5	/	/
O=C(Nc1ccccn1)N1CCOCC1	3.6	5.8	-0.9	1.2	0.6	-0.2	/	/
Cc1ccc(NC(=O)C2CC(O)CN2C(=O)OCc2ccccc2)cc1C (configuration not stated)	14.7*	5.3	-9.0	-3.7	-0.2	19.9	7.4	2.9
CC(=O)c1ccccc1NC(=O)CCCNC(=O)c1ccc(Cl)cc1	14.7*	9.1	-24.8	-9.4	0.1	0.1	9.6	3.0
C=CCN1C(=O)[C@@H](CC(=O)N2CCN(C(=O)C3CC3)CC2)[C@]2(C(=O)OCC)CCCCC/C=C/12	1.0	5.2	-1.2	0.3	0.1	/	/	/
COc1cccc(NC(=O)COC(=O)c2ccc(S(=O)(=O)NCc3ccco3)cc2)c1	14.9*	3.9	-0.8	0.0	-0.8	-10.1	0.0	-5.2
O=C(OC12CCCN(C1)/C(=C/c1cccnc1)C2)c1ccc(F)cc1 (configuration not stated)	-0.6	5.7	3.8	1.9	-0.1	/	/	/
C#CCNc1ccc([N+](=O)[O-])cc1	18.8*	-0.7	3.3	1.5	0.1	-5.3	13.7	2.1
CCCCNc1ccc2c3c(cccc13)C(=O)N(CCCC)C2=O	47.4*	13.8	i	-430.4	0.8	129.9	7.1	19.0*
O=C(COC(=O)CNC(=O)c1cccs1)Nc1ccc(C(F)(F)F)cc1[N+](=O)[O-]	14.8*	7.2	-5.8	-1.3	0.2	4.1	-1.8	-2.5
Cc1ccc(N=Cc2ccccc2O)cc1Cl	14.6*	6.4	0.6	-1.2	-0.6	2.0	4.2	3.2
CN(C)c1nc(Nc2ccccc2)nc(Oc2ccc(=O)[nH]n2)n1	6.2	3.1	2.6	3.7	-0.2	-0.3	/	/
O=C1[C@H](Cc2ccccc2)NCC=CC[C@H](c2ccco2)N1Cc1ccccc1	15.7*	-2.7	0.2	6.2	0.5	-1.3	2.4	-4.9
O=C(Nc1sc2c(c1-c1nc3ccccc3s1)CCNC2)C(F)(F)F	0.4	-5.8	-199.9	-160.8	/	/	/	/

Assay outcomes deposited in PubChem by several laboratories.
